Source: ChEMBL document CHEMBL1132487, “Structure-activity studies of cerulenin analogues as protein palmitoylation inhibitors” (J Med Chem, 1999)

Legend:
[1] = system: T-24; experiment: Inhibition of human T24 cell proliferation; type: functional, cell-based
Summary of the method: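 T24 human bladder carcinoma cells (H-[Val12]-ras overexpressing) in RPMI-1640 with 10% FBS, seeded at 10% confluency, allowed 24 h attachment, then exposed to varying concentrations up to 50 μg/mL for 72 h. Surviving cells measured by sulforhodamine B staining (MTS also used). IC50 vs untreated controls, mean ± SEM of at least three experiments.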

[2] = species: Homo sapiens; experiment: Inhibition of p21 palmitoylation at a concentration of 10(ug/ml); type: functional
Summary of the method: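 T24 cells seeded at ~25% confluency and attached overnight, treated 4 h with compound at 10 μg/mL, then labelled 2 h with [3H]palmitate (100–200 μCi/mL). Lysates in PBS-TDS, protein-normalized (100–300 μg), immunoprecipitated with Y13-259 anti-Ras antibody and Protein G agarose. Pellet radioactivity counted by scintillation. Percent inhibition vs untreated controls, one or two experiments.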

[3] = target: Fatty acid synthase (Homo sapiens) (UniProt P49327); experiment: Inhibition of fatty acid synthase at a concentration of 150 (uM)
Sequence of Fatty acid synthase (Homo sapiens) (P49327 whole entry, looked up): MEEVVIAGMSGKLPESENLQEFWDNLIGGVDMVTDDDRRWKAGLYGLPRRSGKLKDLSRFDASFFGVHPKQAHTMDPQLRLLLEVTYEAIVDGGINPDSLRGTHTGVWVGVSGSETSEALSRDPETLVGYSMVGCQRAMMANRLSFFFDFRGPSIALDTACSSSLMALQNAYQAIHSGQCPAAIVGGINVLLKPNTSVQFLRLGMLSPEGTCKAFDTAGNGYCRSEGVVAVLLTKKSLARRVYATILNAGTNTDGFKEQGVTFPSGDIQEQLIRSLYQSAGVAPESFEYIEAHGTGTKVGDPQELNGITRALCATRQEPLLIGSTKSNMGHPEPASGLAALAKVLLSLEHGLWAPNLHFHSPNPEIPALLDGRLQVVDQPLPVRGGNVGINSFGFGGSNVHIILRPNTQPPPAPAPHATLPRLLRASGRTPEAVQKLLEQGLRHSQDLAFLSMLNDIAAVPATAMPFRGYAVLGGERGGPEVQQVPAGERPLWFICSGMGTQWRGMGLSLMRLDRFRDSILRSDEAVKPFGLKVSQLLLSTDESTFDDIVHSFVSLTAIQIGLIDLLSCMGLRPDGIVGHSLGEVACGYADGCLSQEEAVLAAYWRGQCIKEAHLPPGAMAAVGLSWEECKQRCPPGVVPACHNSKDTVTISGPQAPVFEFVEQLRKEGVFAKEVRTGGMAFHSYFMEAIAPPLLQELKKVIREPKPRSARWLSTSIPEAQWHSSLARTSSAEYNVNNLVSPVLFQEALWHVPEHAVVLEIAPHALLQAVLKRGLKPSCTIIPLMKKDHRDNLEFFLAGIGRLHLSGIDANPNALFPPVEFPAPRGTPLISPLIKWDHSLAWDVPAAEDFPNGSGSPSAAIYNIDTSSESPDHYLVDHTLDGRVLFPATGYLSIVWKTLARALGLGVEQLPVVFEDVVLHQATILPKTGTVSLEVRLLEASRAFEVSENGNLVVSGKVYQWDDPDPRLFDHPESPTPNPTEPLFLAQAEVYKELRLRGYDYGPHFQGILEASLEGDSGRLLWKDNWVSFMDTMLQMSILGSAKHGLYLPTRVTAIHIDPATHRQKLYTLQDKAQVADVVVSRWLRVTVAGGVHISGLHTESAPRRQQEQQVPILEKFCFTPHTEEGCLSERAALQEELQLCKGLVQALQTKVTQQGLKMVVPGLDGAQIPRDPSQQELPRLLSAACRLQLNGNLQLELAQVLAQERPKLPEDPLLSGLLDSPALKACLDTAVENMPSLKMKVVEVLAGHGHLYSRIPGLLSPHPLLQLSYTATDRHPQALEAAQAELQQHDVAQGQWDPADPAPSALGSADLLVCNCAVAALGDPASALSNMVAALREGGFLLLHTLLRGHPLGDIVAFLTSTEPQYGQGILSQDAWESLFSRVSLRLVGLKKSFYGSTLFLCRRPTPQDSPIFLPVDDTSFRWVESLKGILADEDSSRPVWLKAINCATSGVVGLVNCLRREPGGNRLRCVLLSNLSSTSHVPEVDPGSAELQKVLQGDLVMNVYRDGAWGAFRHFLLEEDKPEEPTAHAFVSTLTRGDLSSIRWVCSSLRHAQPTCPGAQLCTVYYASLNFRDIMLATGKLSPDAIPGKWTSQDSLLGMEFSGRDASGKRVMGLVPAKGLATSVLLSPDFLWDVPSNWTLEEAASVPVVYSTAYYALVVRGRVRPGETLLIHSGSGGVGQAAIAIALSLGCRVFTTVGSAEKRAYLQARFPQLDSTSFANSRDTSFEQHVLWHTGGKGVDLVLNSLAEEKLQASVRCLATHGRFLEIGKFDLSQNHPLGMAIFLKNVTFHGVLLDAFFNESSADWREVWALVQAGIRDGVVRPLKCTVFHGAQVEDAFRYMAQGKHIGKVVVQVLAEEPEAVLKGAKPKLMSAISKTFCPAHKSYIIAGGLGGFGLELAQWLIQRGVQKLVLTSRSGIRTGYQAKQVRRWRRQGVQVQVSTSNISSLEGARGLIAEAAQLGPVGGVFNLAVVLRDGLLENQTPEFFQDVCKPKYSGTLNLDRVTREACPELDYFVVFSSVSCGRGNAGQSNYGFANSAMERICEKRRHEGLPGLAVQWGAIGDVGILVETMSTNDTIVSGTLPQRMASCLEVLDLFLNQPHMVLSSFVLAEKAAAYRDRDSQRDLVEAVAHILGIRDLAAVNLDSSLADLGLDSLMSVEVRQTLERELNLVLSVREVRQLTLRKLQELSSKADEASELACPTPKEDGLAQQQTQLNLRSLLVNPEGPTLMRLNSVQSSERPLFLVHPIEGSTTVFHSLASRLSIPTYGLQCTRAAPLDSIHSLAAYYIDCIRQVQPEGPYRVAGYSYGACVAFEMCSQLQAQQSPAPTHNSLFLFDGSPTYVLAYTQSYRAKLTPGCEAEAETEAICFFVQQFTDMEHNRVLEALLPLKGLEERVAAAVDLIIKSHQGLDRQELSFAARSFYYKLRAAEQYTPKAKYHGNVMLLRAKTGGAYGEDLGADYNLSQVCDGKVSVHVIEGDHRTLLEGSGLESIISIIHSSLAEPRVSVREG
Summary of the method: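 Fatty acid synthase partially purified from HL-60 human promyelocytic leukemia cells. Lysate incubated with compound (150 μM), then activity read as rate of NADPH oxidation in presence of acetyl-CoA and malonyl-CoA. Percent inhibition reported as mean ± SEM, at least two experiments.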

[4] = species: Homo sapiens; experiment: The compound was tested for the inhibition of p21 palmitoylation at a concentration of 5(ug/mL); type: functional
Summary of the method: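 T24 human bladder carcinoma cells seeded at ~25% confluency in 60 mm dishes, attached overnight; treated 4 h with 5 μg/mL compound, then 2 h [³H]palmitate (100–200 μCi/mL). Lysed in PBS-TDS, protein-normalized (100–300 μg), immunoprecipitated with Y13-259 anti-Ras plus Protein G agarose, washed; pellet radioactivity counted. Percent inhibition of p21 palmitoylation vs untreated controls; six experiments, mean ± SEM.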

Row | SMILES | IC50 [1] [µM] | inhibition [2] [%] | inhibition [3] [%] | inhibition [4] [%]
1 | CCCCCCCCCCCCCCCC(=O)[C@H]1O[C@H]1C(N)=O | 12 | 67 | 2 | 
2 | CCCCCCCCCC(O)[C@H]1O[C@H]1C(N)=O (some centres undefined) | > 200 | 27 | 5 | 
3 | CCCCCCCCCC(=O)[C@H]1O[C@H]1C(=O)N(C)C | 77 | 17 | 2 | 
4 | CCCCCCCCCCCC1OC(=O)[C@@H]2O[C@H]12 (some centres undefined) | > 200 | 19 | 4 | 
5 | NC(=O)[C@H]1O[C@H]1C(=O)c1ccccc1 | 15 | 22 | 85 | 
6 | CCCCCCCCC(=O)[C@H]1O[C@H]1C(N)=O | 27 | 42 | 74 | 
7 | CCCCCCCCCCCCCCCCCC(=O)[C@H]1O[C@H]1C(=O)N(C)C | 34 | 21 | 0 | 
8 | CCCCCCCCCC1OC(=O)[C@@H]2O[C@H]12 (some centres undefined) | > 220 | 33 | 40 | 
9 | CCCCCCCCCC(O)[C@H]1O[C@H]1C(=O)N(C)C (some centres undefined) | 220 | 0 | 0 | 
10 | CCCCCCCCCCCCCCCCCC(=O)[C@H]1O[C@H]1C(N)=O | 17 | 28 | 0 | 
11 | CCCCCCCCCCCCCC(O)[C@H]1O[C@H]1C(=O)N(C)C (some centres undefined) | 69 | 16 | 5 | 
12 | CCCCCCCCCCCCCCCC(=O)[C@H]1O[C@H]1C(=O)N(C)C | 40 | 31 | 0 | 
13 | C/C=C/C/C=C/CCC(=O)[C@H]1O[C@H]1C(N)=O [CERULENIN] | 17 |  | 96 | 48
14 | CCCCCCCCC(O)[C@H]1O[C@H]1C(=O)N(C)C (some centres undefined) | > 190 | 9 | 0 | 
15 | CCCCCCCCCCCCCCCC(O)[C@H]1O[C@H]1C(N)=O (some centres undefined) | 190 | 40 | 10 | 
16 | CCCCCCCCCCCCCCCC1OC(=O)[C@@H]2O[C@H]12 (some centres undefined) | 140 | 35 | 0 | 
17 | CCCCCCCCCCCCCC(=O)[C@H]1O[C@H]1C(N)=O | 13 | 47 | 0 | 

Row | SMILES | IC50 [1] [µM] | inhibition [2] [%] | inhibition [3] [%] | inhibition [4] [%]
18 | CCCCCCCCCCCCCC(=O)[C@H]1O[C@H]1C(=O)N(C)C | 40 | 0 | 2 | 
19 | CCCCCCCCCCCCCCCC(O)[C@H]1O[C@H]1C(=O)N(C)C (some centres undefined) | 62 | 0 | 0 | 
20 | CCCCCCCCC1OC(=O)[C@@H]2O[C@H]12 (some centres undefined) | > 240 | 32 | 75 | 
21 | CCCCCCCCCCCC(=O)[C@H]1O[C@H]1C(N)=O | 20 | 40 | 44 | 
22 | CCCCCCCCC(=O)[C@H]1O[C@H]1C(=O)N(C)C | 140 | 0 | 1 | 
23 | CCCCCCCCCCCCCC(O)[C@H]1O[C@H]1C(N)=O (some centres undefined) | 110 | 34 | 3 | 
24 | CCCCCCCCCCCC(=O)[C@H]1O[C@H]1C(=O)N(C)C | 49 | 10 | 5 | 
25 | CCCCCCCCCC(=O)[C@H]1O[C@H]1C(N)=O | 7 | 63 | 92 | 
26 | CCCCCCCCCCCC(O)[C@H]1O[C@H]1C(=O)N(C)C (some centres undefined) | 95 | 0 | 9 | 
27 | CCCCCCCCC(O)[C@H]1O[C@H]1C(N)=O (some centres undefined) | > 220 | 16 | 4 | 
28 | CCCCCCCCCCCCCCCCCC1OC(=O)[C@@H]2O[C@H]12 (some centres undefined) | > 150 | 45 | 5 | 
29 | CCCCCCCCCCCC(O)[C@H]1O[C@H]1C(N)=O (some centres undefined) | 130 | 29 | 6 | 
30 | CCCCCCCCCCCCCC1OC(=O)[C@@H]2O[C@H]12 (some centres undefined) | > 180 | 2 | 0 | 
31 | CCCCCCCCCCCCCCCCCC(O)[C@H]1O[C@H]1C(N)=O (some centres undefined) | > 140 | 3 | 0 | 
32 | CN(C)C(=O)[C@H]1O[C@H]1C(=O)c1ccccc1 | 29 | 59 | 3 | 
33 | CCCCCCCCCCCCCCCCCC(O)[C@H]1O[C@H]1C(=O)N(C)C (some centres undefined) | 52 | 0 | 3 | 
